Pf Dd2 growth = P. falciparum Dd2 growth inhibitors, primary screen, SYBR Green fluorescence, single dose replicates; 72 h; hits give low values; activity change, % at 10 µM; 2.3% of 94,000 active; AID 1159554, 2015; in the data active = activity change below about -80%; inconclusive = no clear call, values can overlap the other calls
IDH1 R132H inh = inhibitors of IDH1 R132H reductase, primary screen, biochemical, plate reader, single point; Isocitrate dehydrogenase [NADP] cytoplasmic (Homo sapiens), O75874; diaphorase/resazurin fluorescence, 60 min; inhibition, % at 10 µM; 0.18% of 70,000 active; AID 624101, 2012; in the data active = inhibition above about 34%; inconclusive = no clear call, values can overlap the other calls; inactive = below about 11%
KDM4C inh = inhibitors of GASC-1 (KDM4C) histone demethylase, primary screen, biochemical, single concentration HTS. Lysine-specific demethylase 4C (Homo sapiens), Q9H3R0. 0.15% of 96,000 active. GST-KDM4C 2-372, H3K9me3 peptide, LANCE TR-FRET. inhibition, % at 12.5 µM;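 active = mean replicate inhibition above about 25%, with at least 55% of replicates also reaching it, limit read from the data, passing the limit was not always enough; inconclusive = only one of those two conditions met; inactive = neither condition met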
Target sequence (Q9H3R0 2-372 limits assumed): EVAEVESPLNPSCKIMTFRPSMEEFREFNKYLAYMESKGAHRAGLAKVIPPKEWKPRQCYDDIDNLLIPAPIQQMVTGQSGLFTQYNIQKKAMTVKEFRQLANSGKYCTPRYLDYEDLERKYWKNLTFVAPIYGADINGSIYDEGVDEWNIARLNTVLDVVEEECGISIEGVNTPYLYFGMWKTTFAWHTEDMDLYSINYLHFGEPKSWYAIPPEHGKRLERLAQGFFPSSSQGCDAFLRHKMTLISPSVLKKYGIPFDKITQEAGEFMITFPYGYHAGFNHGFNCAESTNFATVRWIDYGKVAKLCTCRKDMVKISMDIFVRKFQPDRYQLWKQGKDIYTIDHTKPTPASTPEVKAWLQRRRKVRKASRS
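Test system: N-terminal GST-fused human GASC-1 (KDM4C) fragment, residues 2-372; quantity: GASC-1 enzyme at 10 nM final in reaction; dosing: single dose; schedule: 30 min demethylation and 1 h detection at room temperature; signal: LANCE TR-FRET, excitation 340 nm, emissions 618 and 671 nm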
T cruzi growth-1 = T. cruzi intracellular proliferation inhibitors, primary screen, cell-based, beta-gal Tulahuen parasites, NIH3T3 host, luminescence; T. cruzi beta-gal in NIH3T3, GalScreen luminescence, 90 h; inhibition, % at 8.34 µM; 5.9% of 77,000 active;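 active = mean inhibition above about 93%, with at least 55% of replicates each passing it, limit read from the data, passing the limit was not always enough; inconclusive = only one of those two conditions holds; inactive = neither condition holds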
T cruzi growth-2 = T. cruzi intracellular proliferation inhibitors, confirmation, cell-based, NIH3T3 host, beta-gal parasite, luminescence, cherry-pick | shares compounds with T cruzi growth-1 | 72% of 5,600 active | inhibition, % at 8.35 µM | T. cruzi beta-gal in NIH3T3, GalScreen luminescence, 90 h;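 active = mean replicate inhibition above about 95% and at least 55% of replicates individually reaching it, limit read from the data; inconclusive = only one of the two criteria is met; inactive = neither criterion is met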
T cruzi growth-3 = inhibitors of intracellular T. cruzi replication, confirmation, NIH3T3 host cells, beta-gal parasites, cherry-pick, set 2. inhibition, % at 2.09 µM. 21% of 5,600 active. T. cruzi beta-gal in NIH3T3, GalScreen luminescence, 90 h. shares compounds with T cruzi growth-1;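 active = mean inhibition above about 95%, with at least 55% of replicates also reaching it, limit read from the data; inconclusive = meets just one of the two conditions; inactive = meets neither condition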
3T3 cytotox = cytotoxicity in mouse NIH/3T3 fibroblasts, confirmation, cytotoxicity control for T. cruzi proliferation inhibitor project, cell-based, cherry-pick, single point. NIH/3T3 viability, CellTiter-Glo ATP luminescence, 90 h. shares compounds with T cruzi growth-1. AID 651742, 2012. 14% of 5,600 active. cytotoxicity (signal decrease), % at 8.35 µM;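 active = mean signal decrease across replicates above about 35% based on untreated-well scatter, with enough replicates individually passing, limit read from the data; inconclusive = no rule stated though some were filed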
NIH3T3 tox 2 = NIH/3T3 fibroblast cytotoxicity, confirmation, cytotoxicity control, cell-based, cherry-pick, single point, set 2 | NIH/3T3 viability, CellTiter-Glo ATP luminescence, 90 h | 56% of 5,600 active | shares compounds with T cruzi growth-1 | inhibition, % at 24.9 µM;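 active = mean loss of cell viability signal at or above a set limit, and enough replicates individually reaching it; inconclusive = meets only the mean limit or only the replicate share; inactive = meets neither condition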
A number is an active result; 0 = inactive; ? = inconclusive; - = not tested or not shown. A selection: hits, their analogues and other compounds. The true share with any hit is near 5.9%.

SMILES	Pf Dd2 growth	IDH1 R132H inh	KDM4C inh	T cruzi growth-1	T cruzi growth-2	T cruzi growth-3	3T3 cytotox	NIH3T3 tox 2
O=C(CN1CCOCC1)N1CCCCN2[C@H](CO)[C@@H](c3ccc(/C=C/c4ccccc4)cc3)[C@@H]2C1	0	-	0	0	-	-	-	-
C[C@@H]1CCCCO[C@@H](CN(C)Cc2ccc(C(F)(F)F)cc2)[C@@H](C)CN([C@@H](C)CO)C(=O)c2cc(NC(=O)CCCN(C)C)ccc2O1	-85.0	0	0	99.9	105.2	0	0	102.4
CN(C)CC(=O)N1CCCCN2[C@H](C1)[C@H](c1ccc(-c3cccnc3)cc1)[C@@H]2CO	0	-	0	108	97	0	0	0
C[C@@H]1CN([C@@H](C)CO)S(=O)(=O)c2ccc(C#Cc3ccc(F)cc3)cc2O[C@@H]1CN(C)C(=O)NC1CCCCC1	0	-	0	0	-	-	-	-
N#Cc1ccc(-c2ccc([C@H]3[C@H]4CN(S(=O)(=O)c5ccccc5)CCCCN4[C@H]3CO)cc2)cc1	0	-	0	113.7	107.0	0	0	0
Cc1ccc(S(=O)(=O)N(C)C[C@H]2OCCCC[C@@H](C)Oc3ccc(NS(=O)(=O)c4cccs4)cc3C(=O)N([C@H](C)CO)C[C@@H]2C)cc1	0	0	0	0	-	-	-	-
C[C@@H]1CN([C@H](C)CO)C(=O)c2cc(C#CC(C)(C)O)cnc2O[C@@H]1CN(C)Cc1cccc(F)c1	0	0	0	-	-	-	-	-
C[C@@H]1CN([C@H](C)CO)S(=O)(=O)c2ccc(Br)cc2O[C@H]1CN(C)C(=O)Nc1ccc(F)cc1	0	-	0	0	-	-	-	-
O=S(=O)(Cc1ccccc1)N1CCCCN2[C@H](C1)[C@@H](c1ccc(-c3cncnc3)cc1)[C@@H]2CO	0	-	0	?	96	0	0	0
CC(=O)N(C)C[C@H]1Oc2cc(C#CC3CCCCC3)ccc2S(=O)(=O)N([C@@H](C)CO)C[C@@H]1C	0	-	0	?	107.5	0	0	56.4
Cc1ccc(S(=O)(=O)Nc2ccc3c(c2)C(=O)N([C@H](C)CO)C[C@@H](C)[C@@H](CN(C)C(=O)Nc2cccc4ccccc24)OCCCC[C@@H](C)O3)cc1	-86	0	0	108	102	102	0	0
COc1ccc(-c2ccc3c(c2)[C@@H]2[C@@H](CCN2C(=O)c2ccc(F)cc2)[C@@H](CO)N3C)cc1	0	-	0	0	-	-	-	-
C[C@H]1CN([C@@H](C)CO)S(=O)(=O)c2ccc(-c3ccccc3)cc2O[C@H]1CN(C)Cc1cccnc1	0	-	0	0	-	-	-	-
O=S(=O)(Cc1ccccc1)N1CCCCN2[C@@H](CO)[C@H](c3ccc(-c4ccc(F)cc4)cc3)[C@@H]2C1	0	-	0	0	-	-	-	-
Cc1noc(C)c1S(=O)(=O)N(C)C[C@@H]1OCCCC[C@@H](C)Oc2ccc(NS(=O)(=O)c3ccc(F)cc3)cc2C(=O)N([C@H](C)CO)C[C@H]1C	0	0	0	?	0	0	0	0
C[C@@H]1CCCCO[C@H](CN(C)Cc2ccc3c(c2)OCO3)[C@H](C)CN([C@H](C)CO)C(=O)c2cc(NC(=O)NC3CCCCC3)ccc2O1	-	-	0	107	108	0	0	104
Cc1ccc(S(=O)(=O)N(C)C[C@H]2OCCCC[C@@H](C)Oc3ccc(NC(=O)NC4CCCCC4)cc3C(=O)N([C@H](C)CO)C[C@H]2C)cc1	0	-	0	99	105	?	0	0
CN(C)C(=O)c1ccc(-c2ccc([C@H]3[C@@H](CO)N4CCCCN(C(=O)C5CCCC5)C[C@@H]34)cc2)cc1	0	-	-	?	110	0	0	0
Cc1ccc(S(=O)(=O)Nc2ccc3c(c2)C(=O)N([C@@H](C)CO)C[C@@H](C)[C@H](CN(C)C(=O)Nc2cccc4ccccc24)OCCCC[C@@H](C)O3)cc1	0	0	0	103	109	0	0	0
COc1ccc(NC(=O)Nc2ccc3c(c2)C(=O)N([C@@H](C)CO)C[C@@H](C)[C@@H](CN(C)C(=O)Nc2cccc4ccccc24)OCCCC[C@@H](C)O3)cc1	0	-	0	?	103	0	0	0
C[C@@H]1CN([C@@H](C)CO)C(=O)c2cc(C#Cc3ccccn3)cnc2O[C@H]1CN(C)Cc1ccccc1	0	0	0	128	105	0	0	0
Cn1cnc(S(=O)(=O)N2CC[C@@H]3[C@@H](CO)Nc4ccc(-c5cccc(F)c5)cc4[C@@H]32)c1	0	-	0	102.7	103.1	0	0	0
Cc1ccc(-c2ccc([C@H]3[C@H]4CN(C(=O)Nc5cccc(F)c5)CCCCN4[C@H]3CO)cc2)cc1	0	-	0	0	-	-	-	-
C[C@H](CO)N1C[C@H](C)[C@@H](CN(C)S(=O)(=O)c2ccc(Cl)cc2)Oc2ccc(NS(=O)(=O)c3cccs3)cc2C1=O	0	0	0	0	-	-	-	-
COc1cccc(C#Cc2ccc([C@H]3[C@@H](C#N)N[C@@H]3CO)cc2)c1	0	-	0	98	100	101	0	54
OC[C@@H]1[C@@H](c2ccc(C#Cc3ccccc3)cc2)[C@H]2CN(Cc3cncnc3)CCCCN12	0	-	0	0	-	-	-	-
CO[C@@H]1CN(C)C(=O)c2cc(NC(=O)C3CC3)ccc2OC[C@H](C)N(Cc2cc(F)ccc2F)C[C@@H]1C	0	0	0	0	-	-	-	-
CN1C(=O)c2cc(NC(=O)c3ccc(F)cc3)ccc2OC[C@H]2O[C@@H](CC(=O)NCC3CCCCC3)CC[C@H]21	0	-	0	100.9	112.8	0	38.7	60.6
Cc1ccc(S(=O)(=O)Nc2ccc3c(c2)C(=O)N([C@@H](C)CO)C[C@@H](C)[C@H](CN(C)S(=O)(=O)c2ccccc2)OCCCC[C@H](C)O3)cc1	0	-	0	0	-	-	-	-
COc1cccc(-c2ccc3c(c2)[C@@H]2[C@@H](CCN2C(=O)C2CC2)[C@@H](CO)N3)c1	0	-	0	-	-	-	-	-

Screening results as filed in PubChem BioAssay.
